Our source for the Activity and Kd values is ChEMBL document CHEMBL1150420, “A peptoid antagonist of VEGF receptor 2 recognizes a 'hotspot' in the extracellular domain distinct from the hormone-binding site” (Bioorg Med Chem, 2008).

By Kd is commonly meant the constant that tells how readily two partners part at equilibrium.

Active and inactive are the calls of the source. No cut-off for these calls is given here. Numbered stars: 1 amine (or outer) side, 2 acyl side, 3 side chain; on linkers, the order of the positions; unused ones are H or OH. Bridge positions count the residues as written; N and C are the ends. Square brackets hold non-standard residues; d marks the D form. Peptide text beside a SMILES is read from it. I, II: the chains in the order shown. ξ: configuration not given here. Gly(N(CH2)2(3-indolyl)) = O=C(O)CNCCc1c[nH]c2ccccc12; Gly(N-piperonyl) = O=C(O)CNCc1ccc2c(c1)OCO2; X1 = CC(c1ccccc1)N(CC(=O)[*:2])[*:1]; NFurfurylGly = O=C(O)CNCc1ccco1; NAllylGly = C=CCNCC(=O)O; Nleu = CC(C)CNCC(=O)O; Nlys = NCCCCNCC(=O)O; ξK = NCCCCC(N)C(=O)O; Ahx = NCCCCCC(=O)O; Nme = COCCNCC(=O)O; βAla = NCCC(=O)O

In test [1] the target is Vascular endothelial growth factor receptor 1 (Homo sapiens) (UniProt P17948). Briefly: Binding affinity to human recombinant VEGFR1 extracellular domain by ELISA like binding assay. The method, boiled down: (§1)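 Plates coated overnight at 4 °C with recombinant human VEGFR ECD at 1 µg/mL in carbonate buffer pH 9.5, then washed and blocked. Serial dilutions of FITC-labelled peptoid in blocking buffer or TBST were added for 1 h at room temperature. After five PBS washes, retained fluorescence was read at 520 nm. KD was taken from the titration.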
Sequence of Vascular endothelial growth factor receptor 1 (Homo sapiens) (P17948 whole entry, the tested form may be a part): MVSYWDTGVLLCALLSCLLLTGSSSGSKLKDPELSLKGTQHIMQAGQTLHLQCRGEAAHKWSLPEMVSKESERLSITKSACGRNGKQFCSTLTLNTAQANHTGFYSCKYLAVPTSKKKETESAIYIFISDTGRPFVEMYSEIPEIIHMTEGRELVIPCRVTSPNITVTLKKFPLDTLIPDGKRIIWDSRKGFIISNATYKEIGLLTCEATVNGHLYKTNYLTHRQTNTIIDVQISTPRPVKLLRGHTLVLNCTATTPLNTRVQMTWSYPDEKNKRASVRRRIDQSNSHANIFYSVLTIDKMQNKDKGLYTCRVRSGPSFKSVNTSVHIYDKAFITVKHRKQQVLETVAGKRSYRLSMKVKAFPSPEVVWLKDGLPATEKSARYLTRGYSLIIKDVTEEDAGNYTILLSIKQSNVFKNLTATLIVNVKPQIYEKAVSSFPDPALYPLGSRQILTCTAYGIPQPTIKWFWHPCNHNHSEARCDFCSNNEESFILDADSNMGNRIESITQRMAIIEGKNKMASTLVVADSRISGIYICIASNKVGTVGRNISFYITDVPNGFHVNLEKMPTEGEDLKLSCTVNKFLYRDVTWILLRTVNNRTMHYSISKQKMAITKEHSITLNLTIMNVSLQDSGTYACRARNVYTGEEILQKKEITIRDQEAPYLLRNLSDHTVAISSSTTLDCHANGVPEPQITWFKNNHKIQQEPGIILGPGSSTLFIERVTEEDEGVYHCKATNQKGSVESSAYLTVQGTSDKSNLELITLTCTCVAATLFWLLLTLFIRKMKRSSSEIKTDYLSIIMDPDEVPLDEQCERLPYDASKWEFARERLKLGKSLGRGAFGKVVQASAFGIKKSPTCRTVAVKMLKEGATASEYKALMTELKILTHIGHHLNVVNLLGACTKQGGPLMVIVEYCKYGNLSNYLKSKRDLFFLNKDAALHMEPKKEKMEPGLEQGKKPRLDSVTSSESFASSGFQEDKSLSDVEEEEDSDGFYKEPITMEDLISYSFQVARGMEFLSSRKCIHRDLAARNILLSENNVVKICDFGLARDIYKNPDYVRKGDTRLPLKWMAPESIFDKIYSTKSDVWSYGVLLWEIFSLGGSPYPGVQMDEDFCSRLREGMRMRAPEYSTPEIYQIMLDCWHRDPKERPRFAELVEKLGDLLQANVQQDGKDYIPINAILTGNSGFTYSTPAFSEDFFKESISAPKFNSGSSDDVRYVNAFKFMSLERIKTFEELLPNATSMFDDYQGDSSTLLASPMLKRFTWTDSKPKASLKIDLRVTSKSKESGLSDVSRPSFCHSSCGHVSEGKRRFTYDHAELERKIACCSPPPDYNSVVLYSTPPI

Test [2] shares this target. Put plainly: Binding affinity to human recombinant VEGFR1(1-3) N terminal domain by ELISA like binding assay. The method, boiled down:
as §1
For orientation: An ELISA detects its analyte on a solid surface through an enzyme-linked reagent.

Test [3] concerns the target T1, Vascular endothelial growth factor receptor 2 (Homo sapiens, UniProt P35968). Put plainly: Binding affinity to human recombinant VEGFR2 extracellular domain by ELISA like binding assay. The method, boiled down:
as §1

Test [4] addresses T1, Vascular endothelial growth factor receptor 2. Put plainly: Displacement of GU40C-FITC form human recombinant VEGFR2 extracellular domain by ELISA like binding assay.
The target is the same in test [5]. Briefly: Displacement of fluorescein-labeled GU40C4 from human recombinant VEGFR2 extracellular domain by ELISA like binding assay.

T1 sequence (P35968 whole entry, the tested form may be a part): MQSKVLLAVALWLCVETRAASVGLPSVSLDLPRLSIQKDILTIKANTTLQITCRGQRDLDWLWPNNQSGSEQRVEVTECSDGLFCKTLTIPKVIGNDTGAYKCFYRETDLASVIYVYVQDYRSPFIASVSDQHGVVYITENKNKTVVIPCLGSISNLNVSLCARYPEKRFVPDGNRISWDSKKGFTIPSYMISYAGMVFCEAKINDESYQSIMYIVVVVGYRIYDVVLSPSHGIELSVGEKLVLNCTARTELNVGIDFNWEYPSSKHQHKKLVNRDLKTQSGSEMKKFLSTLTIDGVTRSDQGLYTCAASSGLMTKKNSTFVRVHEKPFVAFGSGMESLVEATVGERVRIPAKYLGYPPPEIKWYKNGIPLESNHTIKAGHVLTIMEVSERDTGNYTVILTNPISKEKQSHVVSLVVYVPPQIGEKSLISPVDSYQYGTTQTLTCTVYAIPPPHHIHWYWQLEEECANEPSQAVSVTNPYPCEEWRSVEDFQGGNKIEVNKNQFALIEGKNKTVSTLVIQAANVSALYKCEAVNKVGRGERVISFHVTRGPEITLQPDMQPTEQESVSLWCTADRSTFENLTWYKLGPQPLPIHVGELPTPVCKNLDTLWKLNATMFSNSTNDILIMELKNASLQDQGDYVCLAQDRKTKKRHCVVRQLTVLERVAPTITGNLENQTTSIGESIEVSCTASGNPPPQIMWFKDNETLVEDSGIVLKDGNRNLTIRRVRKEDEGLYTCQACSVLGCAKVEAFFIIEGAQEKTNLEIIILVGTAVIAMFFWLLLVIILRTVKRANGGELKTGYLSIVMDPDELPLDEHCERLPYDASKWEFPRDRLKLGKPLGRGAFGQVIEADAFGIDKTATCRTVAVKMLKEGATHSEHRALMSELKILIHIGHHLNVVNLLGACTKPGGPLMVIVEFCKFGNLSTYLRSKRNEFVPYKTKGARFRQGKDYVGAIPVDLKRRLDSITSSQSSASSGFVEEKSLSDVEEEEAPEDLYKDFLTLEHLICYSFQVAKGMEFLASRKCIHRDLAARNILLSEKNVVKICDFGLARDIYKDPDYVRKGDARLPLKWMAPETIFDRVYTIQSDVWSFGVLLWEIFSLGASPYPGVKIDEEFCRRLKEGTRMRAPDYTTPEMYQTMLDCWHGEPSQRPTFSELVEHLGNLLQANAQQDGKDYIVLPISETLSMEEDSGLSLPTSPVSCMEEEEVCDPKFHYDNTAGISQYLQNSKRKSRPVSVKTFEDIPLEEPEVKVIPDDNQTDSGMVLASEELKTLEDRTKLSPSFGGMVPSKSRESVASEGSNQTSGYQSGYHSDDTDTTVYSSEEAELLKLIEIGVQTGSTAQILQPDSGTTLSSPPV

As for `CC(C)CN(CC(=O)N(CCCCN)CC(=O)N(CCCCN)CC(N)=O)C(=O)CN(CCCCN)C(=O)CN(Cc1ccc2c(c1)OCO2)C(=O)CN(CCCCN)C(=O)CN(CC(C)C)C(=O)CN(Cc1ccc2c(c1)OCO2)C(=O)CNCCCCN` (H-[Nlys][Gly(N-piperonyl)][Nleu][Nlys][Gly(N-piperonyl)][Nlys][Nleu][Nlys][Nlys]-NH2), the result in test [1], in test [2], in test [3] and in test [4] was Active.
On to `CC(C)CN(CC(=O)N(CCCCN)CC(=O)N(CC(=O)N(CC(=O)N(CCCCN)CC(=O)N(CC(=O)N(CCCCN)CC(=O)N(CCCCN)CC(N)=O)CC(C)C)Cc1ccc2c(c1)OCO2)C(C)c1ccccc1)C(=O)CNCCCCN` (configuration not stated) (H-[Nlys][Nleu][Nlys][X1][Gly(N-piperonyl)][Nlys][Nleu][Nlys][Nlys]-NH2), for which the outcome in test [1], in test [2] and in test [4] was Active. Further, in test [3], the equilibrium dissociation constant (Kd) is 1000 nM.
In the case of `C=CCN(CC(=O)N(CC(=O)N(CCCCN)CC(=O)N(CCCCN)CC(N)=O)CC(C)C)C(=O)CN(CC(C)C)C(=O)CN(Cc1ccc2c(c1)OCO2)C(=O)CN(CCc1c[nH]c2ccccc12)C(=O)CN(CCCCN)C(=O)CNCCCCN` (H-[Nlys][Nlys][Gly(N(CH2)2(3-indolyl))][Gly(N-piperonyl)][Nleu][NAllylGly][Nleu][Nlys][Nlys]-NH2), the result in test [1], in test [2], in test [3] and in test [4] was Active.
Take `CC(C)CN(CC(=O)N(CCCCN)CC(=O)N(CCCCN)CC(N)=O)C(=O)CN(CCCCN)C(=O)CN(CC(C)C)C(=O)CN(CCCCN)C(=O)CN(Cc1ccco1)C(=O)CN(CCCCN)C(=O)CNCCc1c[nH]c2ccccc12` (H-[Gly(N(CH2)2(3-indolyl))][Nlys][NFurfurylGly][Nlys][Nleu][Nlys][Nleu][Nlys][Nlys]-NH2): the outcome in test [1], in test [2] and in test [4] was Active. Also, the Kd in test [3] was 1000 nM.
For the compound `CC(C)CN(CC(=O)N(CCCCN)CC(=O)N(CC(=O)N(CC(=O)N(CCCCN)CC(=O)N(CC(=O)N(CCCCN)CC(=O)N(CCCCN)CC(=O)NCCCCCC(=O)NCCC(=O)NC(CCCCNC(=O)CN(CCCCN)C(=O)CN(CCCCN)C(=O)CN(CC(C)C)C(=O)CN(CCCCN)C(=O)CN(Cc1ccc2c(c1)OCO2)C(=O)CN(C(=O)CN(CCCCN)C(=O)CN(CC(C)C)C(=O)CNCCCCN)C(C)c1ccccc1)C(N)=O)CC(C)C)Cc1ccc2c(c1)OCO2)C(C)c1ccccc1)C(=O)CNCCCCN` (configuration not stated) (I: H-[Nlys][Nleu][Nlys][X1][Gly(N-piperonyl)][Nlys][Nleu][Nlys][Nlys][Ahx][βAla][ξK]-NH2 / II: H-[Nlys][Nleu][Nlys][X1][Gly(N-piperonyl)][Nlys][Nleu][Nlys][Nlys]; amide I:12-II:C), the outcome in test [5] and in test [3] was Active.
Regarding `C=CCN(CC(=O)N(CCc1c[nH]c2ccccc12)CC(=O)N(CCCCN)CC(=O)N(CC(=O)N(CCCCN)CC(=O)N(CCCCN)CC(N)=O)CC(C)C)C(=O)CN(CC(C)C)C(=O)CN(CCOC)C(=O)CNCCCCN` (H-[Nlys][Nme][Nleu][NAllylGly][Gly(N(CH2)2(3-indolyl))][Nlys][Nleu][Nlys][Nlys]-NH2), the result in test [1], in test [2], in test [3] and in test [4] was Active.
